Results: ChEMBL document CHEMBL4000256, “Light-Regulated NO Release as a Novel Strategy To Overcome Doxorubicin Multidrug Resistance” (ACS Med Chem Lett, 2017)
Calls of active or inactive are those of the source. The rule behind the calls is not given here.

What was measured:
[1] = species on record: Homo sapiens; assay: Inhibition of Pgp in 7 mW/cm'2 irradiated human M14 cells assessed as nitration of tyrosine in pgp at 5 uM measured after 20 mins in presence of doxorubicin by immunoblotting
Summary of the method: (§1)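 M14 melanoma cells held 20 min at room temperature in PBS under 400 nm light (7 mW/cm2) with 5 μM compound, alone or with equimolar doxorubicin. Nitrated ABC transporters (Pgp, MRP1, MRP4, BCRP) detected by immunoblot.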

[2] = target: T1, Broad substrate specificity ATP-binding cassette transporter ABCG2 (Homo sapiens, UniProt Q9UNQ0); assay: Inhibition of BCRP in 7 mW/cm'2 irradiated human M14 cells assessed as nitration of tyrosine in BCRP at 5 uM measured after 20 mins in presence of doxorubicin by immunoblotting; summary of the method: as §1
T1 sequence (Q9UNQ0 whole entry): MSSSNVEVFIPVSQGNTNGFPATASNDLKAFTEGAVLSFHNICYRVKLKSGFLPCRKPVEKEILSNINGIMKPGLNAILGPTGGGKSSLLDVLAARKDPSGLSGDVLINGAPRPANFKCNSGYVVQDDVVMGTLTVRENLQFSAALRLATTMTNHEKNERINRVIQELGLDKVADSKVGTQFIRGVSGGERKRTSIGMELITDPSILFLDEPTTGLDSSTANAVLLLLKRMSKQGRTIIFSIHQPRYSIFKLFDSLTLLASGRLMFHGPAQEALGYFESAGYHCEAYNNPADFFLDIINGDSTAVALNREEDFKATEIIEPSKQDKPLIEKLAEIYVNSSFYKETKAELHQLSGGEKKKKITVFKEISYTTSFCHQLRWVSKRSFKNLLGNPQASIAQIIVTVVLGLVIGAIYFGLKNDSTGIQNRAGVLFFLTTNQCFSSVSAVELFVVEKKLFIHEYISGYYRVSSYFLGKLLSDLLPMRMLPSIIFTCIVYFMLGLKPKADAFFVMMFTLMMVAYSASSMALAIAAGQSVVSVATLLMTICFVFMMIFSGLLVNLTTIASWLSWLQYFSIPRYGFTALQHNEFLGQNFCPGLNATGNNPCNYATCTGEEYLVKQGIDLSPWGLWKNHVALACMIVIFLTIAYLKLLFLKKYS

[3] = system: M14; assay: Dark toxicity in human M14 cells assessed as increase in LDH release at 5 uM measured after 20 mins by spectrophotometric method; type: cell-based; conditions: m14, 20 min
Summary of the method: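 Cells (M14 melanoma, human fibroblasts or rat H9c2 cardiomyocytes) kept 20 min at room temperature in PBS in the dark, with 5 μM compound, given alone or with equimolar 5 μM doxorubicin. Cytotoxicity read as extracellular LDH release. Triplicate measurements, n = 3.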

[4] = system: M14; assay: Cytotoxicity against 7 mW/cm'2 irradiated human M14 cells assessed as increase in LDH release at 5 uM coadministered with DOX measured after 20 mins by spectrophotometric method; type: functional, cell-based
Summary of the method: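 Cells (M14 melanoma, human fibroblasts or rat H9c2 cardiomyocytes) kept 20 min at room temperature in PBS under 400 nm light (7 mW/cm2), alone or with 5 μM compound, given alone or with equimolar 5 μM doxorubicin. Damage read as extracellular LDH release. Triplicate measurements, n = 3.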

[5] = system: M14; assay: Dark toxicity in human M14 cells assessed as increase in nitrite levels at 5 uM measured after 20 mins in presence of doxorubicin by Griess reagent based spectrophotometric method; type: cell-based; conditions: m14, 20 min
Summary of the method: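 M14 melanoma cells held 20 min at room temperature in PBS, either in the dark or under 400 nm light (7 mW/cm2), with 5 μM compound alone or alongside 5 μM doxorubicin. Nitrite in the supernatant measured by Griess assay, in triplicate, n = 3.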

[6] = target: T2, Multidrug resistance-associated protein 1 (Homo sapiens, UniProt P33527); assay: Inhibition of MRP1 in 7 mW/cm'2 irradiated human M14 cells assessed as nitration of tyrosine in MRP1 at 5 uM measured after 20 mins in presence of doxorubicin by immunoblotting; summary of the method: as §1
[7] = target: T2, Multidrug resistance-associated protein 1; assay: Inhibition of MRP1 in 7 mW/cm'2 irradiated human M14 cells assessed as reduction in ATPase activity at 5 uM measured after 20 mins in presence of doxorubicin by immunoblotting
Summary of the method: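 M14 melanoma cells held 20 min at room temperature in PBS under 400 nm light (7 mW/cm2) with 5 μM compound, alone or with equimolar doxorubicin. Transporter ATPase activity then measured; n = 3.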

[8] = Stability of the compound in pH 7.4 PBS at 100 uM incubated under dark condition for >0.5 hrs; type: physicochemical; conditions: buffer, pH 7.4, 0.5 h

T2 sequence (P33527 whole entry): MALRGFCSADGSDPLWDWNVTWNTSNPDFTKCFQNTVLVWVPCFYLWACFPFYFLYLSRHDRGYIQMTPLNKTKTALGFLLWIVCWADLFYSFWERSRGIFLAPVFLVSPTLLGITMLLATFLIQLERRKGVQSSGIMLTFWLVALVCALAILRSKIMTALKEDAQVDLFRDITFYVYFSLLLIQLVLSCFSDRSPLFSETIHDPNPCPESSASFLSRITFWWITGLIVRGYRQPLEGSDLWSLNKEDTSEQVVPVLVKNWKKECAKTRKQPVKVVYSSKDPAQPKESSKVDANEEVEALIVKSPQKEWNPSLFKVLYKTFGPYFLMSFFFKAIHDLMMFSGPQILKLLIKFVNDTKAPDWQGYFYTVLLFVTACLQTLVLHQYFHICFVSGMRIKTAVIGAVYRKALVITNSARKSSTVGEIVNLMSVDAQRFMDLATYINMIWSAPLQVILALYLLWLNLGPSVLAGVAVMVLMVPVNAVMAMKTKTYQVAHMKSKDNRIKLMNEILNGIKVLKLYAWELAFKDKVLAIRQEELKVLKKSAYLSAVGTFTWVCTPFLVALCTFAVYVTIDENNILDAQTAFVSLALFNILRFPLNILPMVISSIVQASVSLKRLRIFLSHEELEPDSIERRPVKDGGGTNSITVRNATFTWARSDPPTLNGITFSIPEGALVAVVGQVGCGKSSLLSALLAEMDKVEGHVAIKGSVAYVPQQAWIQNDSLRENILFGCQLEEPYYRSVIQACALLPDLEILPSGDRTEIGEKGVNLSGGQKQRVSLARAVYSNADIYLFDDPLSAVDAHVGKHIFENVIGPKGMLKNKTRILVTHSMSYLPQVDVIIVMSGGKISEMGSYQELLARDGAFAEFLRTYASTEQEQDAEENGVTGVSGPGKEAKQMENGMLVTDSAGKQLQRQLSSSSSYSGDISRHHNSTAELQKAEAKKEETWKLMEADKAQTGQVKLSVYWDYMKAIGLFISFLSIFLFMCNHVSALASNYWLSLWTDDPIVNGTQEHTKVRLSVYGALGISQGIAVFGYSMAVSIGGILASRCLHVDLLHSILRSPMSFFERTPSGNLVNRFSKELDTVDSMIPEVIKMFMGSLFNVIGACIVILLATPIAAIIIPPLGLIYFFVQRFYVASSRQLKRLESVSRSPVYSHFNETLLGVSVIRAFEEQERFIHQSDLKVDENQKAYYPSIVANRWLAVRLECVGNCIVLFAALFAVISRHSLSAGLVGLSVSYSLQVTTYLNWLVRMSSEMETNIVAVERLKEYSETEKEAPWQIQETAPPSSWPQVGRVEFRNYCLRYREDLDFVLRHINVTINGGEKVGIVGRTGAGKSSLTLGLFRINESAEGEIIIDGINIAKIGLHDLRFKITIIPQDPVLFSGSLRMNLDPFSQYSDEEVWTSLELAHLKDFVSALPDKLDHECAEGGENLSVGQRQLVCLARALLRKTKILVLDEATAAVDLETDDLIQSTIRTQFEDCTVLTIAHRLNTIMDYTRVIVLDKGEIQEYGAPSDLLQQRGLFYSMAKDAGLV

SMILES: NCCCNc1ccc([N+](=O)[O-])c(C(F)(F)F)c1
- inhibition [1]: Active
- inhibition (INH) [2]: Active
- Activity [3]: Non-Toxic
- Activity [4]: Active
- Activity [5]: Non-Toxic
- inhibition (INH) [6]: Active
- inhibition (INH) [7]: Active

SMILES: COc1cccc2c1C(=O)c1c(O)c3c(c(O)c1C2=O)C[C@@](O)(C(=O)COC(=O)c1ccc(C(=O)NCCCNc2ccc([N+](=O)[O-])c(C(F)(F)F)c2)cc1)C[C@@H]3O[C@H]1C[C@H](N)[C@H](O)[C@H](C)O1.Cl
- Stability [8]: Stable
